The test system of series [1] is Pseudomonas aeruginosa. As to the kind of experiment: Antibacterial activity against Pseudomonas aeruginosa PAO1 assessed as growth inhibition after 18 to 20 hrs in presence of PMBN by broth microdilution assay. Format: functional. As to conditions: time 18-20 hrs. The essentials: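 Broth microdilution per EUCAST guidelines in Müller-Hinton broth II (Ca2+/Mg2+ supplemented, pH 7.3). Colonies from overnight LB-agar plates were suspended to OD600 0.08–0.13, diluted 1:100, final inoculum 5 × 10^5 CFU/mL. PMBN at 2 μg/mL was added to the inoculum where indicated. Incubation 37 °C, 18–20 h. MIC was the lowest concentration with no visible growth. At least three independent experiments.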

For series [2], the system named is Pseudomonas aeruginosa. In words: Antibacterial activity against Pseudomonas aeruginosa PAO1 assessed as growth inhibition after 18 to 20 hrs by broth microdilution assay. Format: functional. The following applies: time 18-20 hrs. The essentials: (§1)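 Overnight LB-agar colonies suspended to OD600 0.08–0.13, diluted 1:100; final inoculum 5 × 10^5 CFU/mL. 37 °C, 18–20 h, humid. MIC = lowest concentration without visible growth; range from at least three independent experiments.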

Series [3] deals with Pseudomonas aeruginosa. In words: Antibacterial activity against Pseudomonas aeruginosa PA14 assessed as growth inhibition after 18 to 20 hrs by broth microdilution assay. Format: functional. The following applies: time 18-20 hrs. An outline of the steps:
as §1

For series [4], the system named is Pseudomonas aeruginosa. In words: Antibacterial activity against Pseudomonas aeruginosa PA14 assessed as growth inhibition after 18 to 20 hrs in presence of PMBN by broth microdilution assay. It counts as functional. As to conditions: time 18-20 hrs. An outline of the steps: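 Cation-supplemented Mueller-Hinton broth II; final inoculum 5 × 10^5 CFU/mL. Incubated at 37 °C for 18–20 h. MIC read visually as the lowest concentration without growth; at least three independent experiments.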

A further series addresses DNA gyrase (Escherichia coli, UniProt P0AES4+P0AES6). In words: Inhibition of Escherichia coli DNA gyrase using relaxed PBR322 plasmid DNA as substrate incubated for 30 mins by ethidium bromide staining based agarose gel electrophoresis method. It counts as protein-complex assay. The essentials: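 E. coli gyrase supercoiling kit. Relaxed pBR322 plus 1 U gyrase per reaction, compound serially diluted in 5% DMSO; 30 min at 37 °C. Stopped with STE buffer and CHCl3/isoamyl alcohol; 1% agarose gel, ethidium bromide stain. Supercoiled band intensity fitted with a four-parameter model, bottom fixed at 0, for IC50; at least three experiments.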

Series [5] in a line: Cytotoxicity against human A549 cells assessed as growth inhibition at 100 uM after 48 hrs by MTT assay relative to control. It counts as cell-based. The following applies: read-out: GI. The essentials:
(§2)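 MTT assay: HEK293 or A549 cells seeded at 2 × 10^5 per well. Compounds (final DMSO 1%) were added 24 h after seeding. Living cell mass was read after 48 h.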

The nature of series [6]: Cytotoxicity against HEK293 cells assessed as growth inhibition at 100 uM after 48 hrs by MTT assay relative to control. It counts as cell-based. As to conditions: human, read-out: GI. The essentials: as §2
The nature of series [7]: Half life in human plasma at 40 uM measured up to 150 mins by LC-MS/MS analysis. Format: ADME, cell-free.
Series [8] relates to Escherichia coli. As to the kind of experiment: Antibacterial activity against Escherichia coli K-12 MG1655 assessed as growth inhibition after 18 to 20 hrs by broth microdilution assay. It counts as functional. As to conditions: time 18-20 hrs. The essentials: as §1
Series [9] relates to Pseudomonas aeruginosa. As to the kind of experiment: Antibacterial activity against Pseudomonas aeruginosa PA14 harboring LecB deletion mutant assessed as growth inhibition after 18 to 20 hrs by broth microdilution assay. It counts as functional. The following applies: time 18-20 hrs. The essentials: as §1
Series [10] is described as follows: Inhibition of Pseudomonas aeruginosa PAO1 LecB expressed in Escherichia coli BL21(DE3) cells incubated for 4 to 8 hrs by (N-(fluorescein-5-yl)-N'-(alpha-L-fucopyranosyl ethylene)thiocarbamide) reporter based fluorescence polarization assay.
The subject of the next series is Staphylococcus carnosus. In words: Antibacterial activity against Staphylococcus carnosus DSM 20501 assessed as growth inhibition after 18 to 20 hrs by broth microdilution assay. It counts as functional. The following applies: time 18-20 hrs. The essentials: as §1
Series [11] has as its system Escherichia coli. In words: Antibacterial activity against Escherichia coli DSM 1116 assessed as growth inhibition after 18 to 20 hrs by broth microdilution assay. It counts as functional. The following applies: time 18-20 hrs. The essentials:
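Broth microdilution per EUCAST guidelines in Müller-Hinton broth II (Ca2+/Mg2+ supplemented, pH 7.3). Test range 128 to 0.125 μg/mL, from DMSO stocks. Colonies from overnight LB-agar plates were suspended to OD600 0.08–0.13, diluted 1:100, final inoculum 5 × 10^5 CFU/mL. PMBN at 2 μg/mL was added to the inoculum where indicated. Incubation 37 °C, 18–20 h. MIC was the lowest concentration with no visible growth. At least three independent experiments.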

In series [12] the test system is Pseudomonas aeruginosa. In words: Antibacterial activity against Pseudomonas aeruginosa PA14 harboring LecA deletion mutant assessed as growth inhibition after 18 to 20 hrs by broth microdilution assay. It counts as functional. As to conditions: time 18-20 hrs. An outline of the steps: as §1
Series [13] is described as follows: Inhibition of Pseudomonas aeruginosa PA14 LecB expressed in Escherichia coli BL21(DE3) cells incubated for 4 to 8 hrs by (N-(fluorescein-5-yl)-N'-(alpha-L-fucopyranosyl ethylene)thiocarbamide) reporter based fluorescence polarization assay.
The nature of series [14]: Clearance in human liver microsomes. It counts as ADME, Microsome.
Series [15] in a line: Protein binding in human plasma at 1 uM measured up to 6 hrs by LC-MS/MS analysis. Format: ADME, cell-free. An outline of the steps:
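Rapid equilibrium dialysis: human plasma diluted with PBS pH 7.4 on one side, PBS on the other, compound at 1 μM final. Shaken at 37 °C for 6 h. Sampled at 0, 5 and 6 h and quantified by LC-MS/MS. Binding calculated from the concentration difference between chambers. Warfarin as control.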

Series [16] can be described thus: Clearance in mouse liver microsomes. Format: ADME, Microsome.

≈ marks a conversion by molar mass, not a printed value. Bounds are passed on as bounds.

On to `C#CCN1CCN(c2cc3c(cc2F)c(=O)c(C(=O)O)cn3C2CC2)CC1`, for which the MIC stood at 1 µg/mL with Pseudomonas aeruginosa [1], 4 µg/mL (≈ 10.8 µM) in the series with Pseudomonas aeruginosa [2], 2 µg/mL (≈ 5.41 µM) in the series on Pseudomonas aeruginosa [3] and 0.025 µg/mL in the series on Pseudomonas aeruginosa [4]. This compound also returned an IC50 against DNA gyrase of 0.7 µM.

In the case of `C[C@@H]1O[C@H](CNS(=O)(=O)c2ccc(CCn3cc(CN4CCN(c5cc6c(cc5F)c(=O)c(C(=O)O)cn6C5CC5)CC4)nn3)s2)[C@@H](O)[C@H](O)[C@@H]1O`, the inhibition at 48 h, 100 µM in series [5] was -9%; in series [6] it was 11%. The minimum inhibitory concentration (MIC) in the series on Pseudomonas aeruginosa [1] was 32 µg/mL; with Escherichia coli [8] it was 8 µg/mL (≈ 10.5 µM); in the series with Pseudomonas aeruginosa [9] it was 64 µg/mL (≈ 84 µM); in the series with Staphylococcus carnosus, at least 64 µg/mL; in the series on Escherichia coli [11] it was 16 µg/mL (≈ 21 µM); in the series with Pseudomonas aeruginosa [2], at least 64 µg/mL. The minimum inhibitory concentration (MIC) in the series on Pseudomonas aeruginosa [3] is 64 µg/mL (≈ 84 µM); in the series with Pseudomonas aeruginosa [12], at least 64 µg/mL; in the series with Pseudomonas aeruginosa [4] it was 64 µg/mL. In addition, the half-life at […], 40 µM in [7] was over 2.5 h. For the same compound, the IC50 in [10] was found to be 2.37 µM; in series [13], 2.24 µM. Moreover, the microsomal CLint in series [14] is 15 µL/min/mg; in series [16], 10 µL/min/mg. In series [15], this compound had a PPB of 75%.

Values taken from ChEMBL document CHEMBL4673246, “Directing Drugs to Bugs: Antibiotic-Carbohydrate Conjugates Targeting Biofilm-Associated Lectins of Pseudomonas aeruginosa” (J Med Chem, 2020).
